Publication PMC3582785 (Arthritis and rheumatism, 2013)

System: SE-expressing peptides and tetrameric proteins
Experiment: SPR binding of CRT variants
Settings: citrullinated CRT compared to non-citrullinated CRT
Outline: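 Native, PAD-citrullinated or Arg→Ala mouse CRT was immobilised at 3000 RU. Analytes were 15mer SE-positive or SE-negative control peptides at 330 μM, and HLA-DR tetramers (SE-positive or SE-negative) at 250 nM.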

B1: Cit-CRT: recombinant mouse CRT citrullinated in vitro with PAD from rabbit skeleton muscle (protein, UniProt P14211 18-416, looked up)
Calreticulin: DPAIYFKEQFLDGDAWTNRWVESKHKSDFGKFVLSSGKFYGDLEKDKGLQTSQDARFYALSAKFEPFSNKGQTLVVQFTVKHEQNIDCGGGYVKLFPSGLDQKDMHGDSEYNIMFGPDICGPGTKKVHVIFNYKGKNVLINKDIRCKDDEFTHLYTLIVRPDNTYEVKIDNSQVESGSLEDDWDFLPPKKIKDPDAAKPEDWDERAKIDDPTDSKPEDWDKPEHIPDPDAKKPEDWDEEMDGEWEPPVIQNPEYKGEWKPRQIDNPDYKGTWIHPEIDNPEYSPDANIYAYDSFAVLGLDLWQVKSGTIFDNFLITNDEAYAEEFGNETWGVTKAAEKQMKDKQDEEQRLKEEEEDKKRKEEEEAEDKEDDDDRDEDEDEEDEKEEDEEESPGQAKDEL
modifications: citrullinated
  interaction with the SE ligand (in words): higher affinity for the SE ligand
